In article PMC9043999 (Cell Reports Medicine, 2022):

Tests used:
[1] = tested on: MLD-STZ-induced diabetes in male C57BL6 mice; assay: MLD-STZ-induced diabetes, wild-type mice; assay type: in vivo, mouse
human islets [2] = assay: RPPA protein expression with gene ontology enrichment; assay type: cell-based; conditions: for GO pathways with downregulated proteins / GO pathways with upregulated proteins: adjusted p value < 0.01
Procedure, shortened: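 Islets from 3 male human donors, cultured overnight at 37°C in phenol-red-free RPMI (11 mM glucose, 10% charcoal-stripped FBS). […] Lysates serially diluted twofold (5 dilutions), arrayed on nitrocellulose, probed with 485 antibodies via tyramide amplification and DAB; expression normalized.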

[3] = tested on: insulin-deficient diabetes induced by a single high dose of streptozotocin in male and female mice; conditions: single high dose of STZ; cited from earlier work
ERE-GFP MIN6 cells = assay: ERE-GFP reporter activation, flow cytometry; assay type: cell-based, mouse
Procedure, shortened: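 MIN6 cells were stably transduced with a lentiviral 4×ERE-driven GFP reporter and selected with puromycin (2 μg/mL). They were kept in phenol-free DMEM with 10% charcoal-stripped FBS for 7 days before and during assays. Test compounds were given overnight at 10−8 M, or in time courses at 10 nM (1 min) or 100 nM (1, 15, 60, 120 min). Percent GFP-positive cells were scored by flow cytometry, gated on vehicle-treated cells.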

human islets [4] = assay: RPPA phosphoproteins with Ingenuity Pathway Analysis; assay type: cell-based; conditions: for annotations predicting pathway activation (Z score > 2) / pathways predicting inhibition (Z score < −2): 10^−8 M, 5 min, N = 3 male donors; for most represented biological function: 5 min stimulation (Fig S5)
Procedure, shortened: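 Islets came from three male human donors and were cultured overnight at 37°C in phenol-red-free RPMI (11 mM glucose, 10% charcoal-stripped FBS). They were treated with test compounds at 10−8 M for 5 min, 30 min or 18 h, against untreated islets. Lysates were twofold serially diluted (5 dilutions), arrayed on slides and probed with 485 antibodies using tyramide amplification and DAB detection. Pathway changes were analysed with IPA Downstream Effects Analysis.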

GLP-1R = conditions: target β cells; cited from earlier work

Molecule | index of β cell function (insulin/glucose) ([1]; male C57BL6 mice, 120 μg/kg/day, day 13, vs other treatments) | hyperglycemia ([1]; male C57BL6 mice, 120 μg/kg/day, vs other treatments, n = 10) | protein expression (human islets [2]; 5 and 30 min) | GO pathways with downregulated proteins (human islets [2]; 18 h) | GO pathways with upregulated proteins (human islets [2]; 18 h) | protein expression (human islets [2]; 18 h, compared to GLP-1- and GLP1-E2-treated islets) | prevention of insulin-deficient diabetes [3] | increase in percentage of ERE-activated MIN6 cells (ERE-GFP MIN6 cells; 24 h exposure (text; overnight in legend), 10^−8 M (Fig 2D, 2E)) | ERE activation with ER antagonist fulvestrant (ERE-GFP MIN6 cells; E2 after pretreatment with fulvestrant) | increase in percentage of ERE-activated MIN6 cells (ERE-GFP MIN6 cells; E2 alone 1 min, 10 nM (Fig 2F, 2G)) | time to reach the nucleus and activate EREs (ERE-GFP MIN6 cells; MIN6 cells) | level of phosphoproteins and related total proteins (human islets [4]; 5 and 30 min, vs GLP-1 or GLP1-E2) | annotations predicting pathway activation (Z score > 2) (human islets [4]) | pathways predicting inhibition (Z score < −2) (human islets [4]) | most represented biological function (human islets [4]) | level of phosphoproteins (human islets [4]; 18 h, vs GLP-1 or GLP1-E2) | antidiabetic efficacy at dose ten times lower ([1]; mice, dose ten times lower (12 μg/kg)) | clathrin-mediated endocytosis of GLP-1R (GLP-1R)
C[C@]12CC[C@@H]3c4ccc(O)cc4CC[C@H]3[C@@H]1CC[C@@H]2O [E2, 17β-Estradiol] | maintenance of the index of β cell function | decrease in hyperglycemia | heightened protein expression at 5 and 30 min | downregulated multiple proteins enriched in pathways involved in apoptosis and inflammation, protein phosphorylation, transcription, and Akt/PI3-kinase | upregulated few proteins enriched in pathways involved in proliferation and response to estrogen | decreased protein expression level at 18 h | prevents insulin-deficient diabetes | 4.7 fold | reversed by pretreatment with the ER antagonist fulvestrant | 6.1 fold | ≤ 1 min | heightened level of phosphoproteins and related total proteins at 5 and 30 min | related to cell viability and survival | related to cell death, apoptosis, or necrosis | Cell Death & Survival | decreased in phosphoproteins at 18 h |  | 
glucagon-like peptide-1 [GLP-1] |  |  |  | downregulated multiple proteins enriched in pathways involved in apoptosis, cytokine and oxidative stress-related inflammation, protein phosphorylation, Akt/PI3-kinase, and cell cycle | upregulated few proteins enriched in pathways involved in response to cytokines and glycolysis |  |  |  |  |  |  |  | related to cell viability and survival | related to cell death, apoptosis, or necrosis | Cell Death & Survival |  | not efficient in mice | promotes ligand-activated, clathrin-mediated endocytosis of GLP-1R
